From the EternaBench riboswitch data come the findings set out here.

The series concerns MS2 coat protein. Briefly: apparent Kd, MS2 coat protein; higher = weaker binding; RNA-MaP array. In a few lines:
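Designed RNAs were transcribed in place on an Illumina sequencing chip from sequenced DNA templates. At room temperature and with or without input ligand, they were incubated with fluorescently labeled MS2 coat protein from 1.5 nM to 3 μM, for 0.8–1.5 h at the lowest and 10–20 min at the highest concentrations. Apparent Kd is the median of the binding-curve fits made per cluster, with designs measured on fewer than 10 clusters excluded.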

[1] abbreviates: designed as: OFF switch for flavin mononucleotide, no ligand.
[2] abbreviates: ligand present: flavin mononucleotide, designed as: OFF switch for flavin mononucleotide.
Setting [3] is: designed as: ON switch for flavin mononucleotide, no ligand.
Where [4] appears, read: ligand present: flavin mononucleotide, designed as: ON switch for flavin mononucleotide.
The mark [5] stands for this setting: designed as: ON switch for tryptophan, no ligand.
Setting [6] is: ligand present: tryptophan, designed as: ON switch for tryptophan.
[7] abbreviates: designed as: OFF switch for tryptophan, no ligand.
[8] abbreviates: ligand present: tryptophan, designed as: OFF switch for tryptophan.

Broadly, the apparent Kd is a dissociation constant that holds for the conditions of the assay. For the sequence “AUACAAUCAGGAUAUACUAGGCGAUAACAGAUUAUGACGUCACAUGAGGAUCACCCAUGUAGAAGGGAUCAGGA”, the “apparent Kd” value under setting [1] is 39.2 nM and the “apparent Kd” value under setting [2] worked out at 53.1 nM.

On to “CGCUUGUUCAUAGGAUAUGCUAGGUAACUCAUGGUGAGUUGGGGAACAUGAGGAUCACCCAUGUGGCAGAAGGAUGGCGUUAAU”, for which the “apparent Kd” value came to 65 nM under setting [1] and 55.3 nM under setting [2].

On to “GGAUUCAGAGGAUAUACAUGAGGAUCACCCAUGUCAUUCAGCCAAGAUAUGUGUUUCAGUAGAAGGCUGAUCGG”, for which the “apparent Kd” value under setting [1] was determined as 22.3 nM and the “apparent Kd” value under setting [2] stood at 18 nM.

For “GCAGGAAAGCAGAAGGACACCACAUGAGGAUCACCCAUGUCGGCGCUGACUUUGAUCUUGAGGAUGUAGGAUAUGCGUUUCGGA”, the “apparent Kd” value reads like this: under setting [1], 8.76 nM; under setting [2], 17.4 nM.

With “CUAUACGUAACAUGAGGAUCACCCAUGUUCAGGUGACCAGGAAGAAGGGCUAGCAGAGUAGUUCAGCAGGAUAUUCGAUUAGAC”, the “apparent Kd” value is, setting by setting: under setting [1], 38.6 nM; under setting [2], 28.9 nM.

On to “CAAAACUGAGGAUAUACAAAGAAAUGGAACAUAGUACAGUAACAUGAGGAUCACCCAUGUAGAAGGCAGGACUA”, for which the “apparent Kd” value by setting is: under setting [1], 6.01 nM; under setting [2], 6.6 nM.

For “UCUUCAAUAGUAAGGAUAUCCAUAACAACAUUCAAGGAGAAGGUACAUGAGGAUCACCCAUGUGGAGUCAAUAA”, the “apparent Kd” value runs as follows: under setting [1], 13.1 nM; under setting [2], 19.8 nM.

With “CCUCGUGGACAGGAUAUACACUCGUAUGAUCAUGUAGAAGGGUCCACAUGAGGAUCACCCAUGUUGACAGCCGU”, the “apparent Kd” value runs as follows: under setting [1], 60.5 nM; under setting [2], 81.4 nM.

With “CUCGGCGCCCAAGGAUAUAGUGGAGGUAAGAAACUAGAAGGUGGUGUGCUAACAUGUUGUCCUUUACAUGAGGAUCACCCAUGU”, the “apparent Kd” value under setting [1] came to 38.6 nM and the “apparent Kd” value under setting [2] was determined as 32.9 nM.

As for “AUUGACUCAGAGAAGGGACUCAACAUGAGGAUCACCCAUGUUCUUUCGAAUAAAGGCUCUUAGGGUCAGGAUAUCUGUACGUAA”, the “apparent Kd” value worked out at 9.6 nM under setting [3] and 9.99 nM under setting [4].

As for “CAAGACAUGAGGAUCACCCAUGUGGUGUACCGAGGACCGGUACGGCCGCCACUCGUUCAUCGGUCGACAAGCUACCCUUCAAGGU”, the “apparent Kd” value was 24.2 nM under setting [5] and 38.7 nM under setting [6].

Take “UAAAGCUGAAAGAAGGCUCCAUCGCUAGUACUGAGAGGAUAUUUCGUUGUUGACAUGAGGAUCACCCAUGUGGUUCGCCGGGCC”: the “apparent Kd” value was found to be 49.4 nM under setting [3] and 26.8 nM under setting [4].

As for “GCAUAAGAUCAGAAGGGUAAUUUGUAACAACAUACAGGAUAUGAGGAAACAUGAGGAUCACCCAUGUGAAGCGAAAACAGAAAU”, the “apparent Kd” value under setting [3] was 15.5 nM and the “apparent Kd” value under setting [4] is 11.4 nM.

For the sequence “GCCAAGGUAACAGGAUAUUCUAAAGACGUGAGAUACUAAAUAAACAUGAGGAUCACCCAUGUGAAGAAGAAGGGUUAAGAGUAC”, the “apparent Kd” value is, setting by setting: under setting [1], 15.2 nM; under setting [2], 12.5 nM.

For “GUAACGUGCAAAGGAUAUAUACAUGAGGAUCACCCAUGUCGGAAUGAGAUCAAGGUCGCUCGCCUAUAGAAGGUUGGCGCUACU”, the “apparent Kd” value was determined as 86.7 nM under setting [1] and 43.9 nM under setting [2].

“GCCCUGCGCCCGGGACCGGCAAGAUCCAUGCGAGGACCGGUACGGCCGCCACUCGCAGACGUACAUGAGGAUCACCCAUGUCCUC”: the “apparent Kd” value is 565 nM under setting [7] and 663 nM under setting [8].

Take “GUUUACAUGAGGAUCACCCAUGUCGCCGGCCGAGGACCGGUACGGCCGCCACUCGUCCUAAUGGCACUUGACUUCCCUAUUAAGU”: the “apparent Kd” value reads like this: under setting [5], 20.3 nM; under setting [6], 24.3 nM.

For “CGACUCCCAGAGAAGGCCGCAAACAUGAGGAUCACCCAUGUACUACCUGAGUCUCGGGCGGUACCGGAGGAUAUCUAGGCUCGC”, the “apparent Kd” value came to 26.6 nM under setting [3] and 10.9 nM under setting [4].

As to “UAAGAAGAUGAGAAGGGCCAAGUAUGAGCCGGGCGAUACAUGAGGAUCACCCAUGUUUCCUAACGGCAGGAUAUCACUUCCUAU”, the “apparent Kd” value runs as follows: under setting [1], 5.86 nM; under setting [2], 18.8 nM.

With “GCUGCCGUCGGUGAAAACUCCCAUGCAGAUACCAGCGCAUUCCGCCGCCCUUGGCAGCUGCAUACAUGAGGAUCACCCAUGUGUU”, the “apparent Kd” value runs as follows: (designed as: OFF switch for theophylline, no ligand) 84.4 nM; (ligand present: theophylline, designed as: OFF switch for theophylline) 147 nM.

“AGUAGACGAGGAUAUACGGGCAUAUUUGAUAAGAAGAACAGACAUGAGGAUCACCCAUGUAGAAGGCGAGGCUA”: the “apparent Kd” value runs as follows: under setting [1], 11.1 nM; under setting [2], 10.6 nM.

Consider “ACAAACUCAGGAUAUAACGGUGGACACAUGAGGAUCACCCAUGUAAUCCGUGUGACUUAUUUAGAAGGGAGGCGAU”, for which the “apparent Kd” value is, setting by setting: under setting [1], 8.35 nM; under setting [2], 8.34 nM.

Regarding “UCAUGCUGAGGAUAUACAUGAGGAUCACCCAUGUACAGAAUAAGGGAGUGCCAUCAAAGUAGAAGGCAGGACGU”, the “apparent Kd” value turned out to be 14.4 nM under setting [1] and 14.6 nM under setting [2].

Regarding “AACGUCAACGUAAGGAUAUGCAGUAAGAGCGACAGGCAGAAGGUACAUGAGGAUCACCCAUGUUAACAGAACGG”, the “apparent Kd” value runs as follows: under setting [1], 8.79 nM; under setting [2], 9.6 nM.

In the case of “AGUAGGCAUUCAGGAUAUGGGGAUUUCUCACUGCCACAUGAGGAUCACCCAUGUGGAAGGUACACCCAGAAGGGAAAGUGGUUA”, the “apparent Kd” value runs as follows: under setting [3], 17 nM; under setting [4], 11.3 nM.

In the case of “CGCAGACUGUUAGGAUAUGAUACUAACAUGAGGAUCACCCAUGUUUACUCAGUGGAUAAGCAGAGUCAGAAGGAACAUUACGCA”, the “apparent Kd” value runs as follows: under setting [3], 12.2 nM; under setting [4], 9.29 nM.

Consider “ACUGCUUUAGCGGCCGCCACUACAUGGACACUUACACUUUCUUGUUACAUGAGGAUCACCCAUGUUAGGACCGGGCUUGUACGGA”, for which the “apparent Kd” value under setting [7] came out at 62.1 nM and the “apparent Kd” value under setting [8] came to 78.2 nM.

With “AGCACGAGCGCAGGAUAUGCAUAACCCGUAGCUGCAGAAGGGCGACAUGAGGAUCACCCAUGUAUAUCCAGAACUACAAUCUGA”, the “apparent Kd” value reads like this: under setting [3], 35.8 nM; under setting [4], 33 nM.

For “CGAGUUUGCAAAGGAUAUCGGUUUUGAACAGACCGAGAAGGUUGACUGUACAUGAGGAUCACCCAUGUGUGCUCGAUAUAAAGA”, the “apparent Kd” value by setting is: under setting [3], 7.72 nM; under setting [4], 7.04 nM.

With “UAGUCAUCGGCAGGAUAUUCGCUAGUAGACUAUGAAGAAGGGCCACGUACCUCACAAACAUGAGGAUCACCCAUGUAUCUGGAC”, the “apparent Kd” value is, setting by setting: under setting [1], 39.2 nM; under setting [2], 29 nM.

On to “AAAAGGUCCGCUACAUGAGGAUCACCCAUGUAAAGGGUAAAUCAGGAUAUGGACGGGAGUCUUAACCAGAAGGGAUUACAGGUC”, for which the “apparent Kd” value reads like this: under setting [3], 31.6 nM; under setting [4], 25.1 nM.

As to “CUUAUACAUGAGGAUCACCCAUGUGGUGAUACCAGCCACGAUCAAGGCCCUUGGCAGCACAAAGGGAAUAAUAUGAUUACAAAAC”, the “apparent Kd” value (designed as: ON switch for theophylline, no ligand) came to 227 nM and the “apparent Kd” value (ligand present: theophylline, designed as: ON switch for theophylline) stood at 212 nM.

In the case of “ACGGUUCGAGGAUAUGUCGGUAGUUACAUGAGGAUCACCCAUGUUGUGACAUCGUGGUGGACAGAAGGCGACAUCC”, the “apparent Kd” value under setting [1] was 201 nM and the “apparent Kd” value under setting [2] was determined as 119 nM.

“ACACAUCCACAUGAGGAUCACCCAUGUAAACCGAAAUAGCACUAGGAUAUGGGACAAACAAUUCACCAGAAGGAGUAAAAGAAA”: the “apparent Kd” value reads like this: under setting [3], 52.7 nM; under setting [4], 23.8 nM.

“CGAUACCAUGGUCAGGAUAUGAAACAGCUGACAUGAGGAUCACCCAUGUGAUAGGCAGGUGGACUUCAGAAGGGACACAUACACCA”: the “apparent Kd” value under setting [3] was 184 nM and the “apparent Kd” value under setting [4] was 50.2 nM.

With “UGCUGCUCGAGAGGAUAUACGAAAUGGAACAUGAGGAUCACCCAUGUAUAUCUCCACAAACAGACGUAGAAGGCACAAUAAGGA”, the “apparent Kd” value reads like this: under setting [3], 58.2 nM; under setting [4], 45.8 nM.

On to “GUAUGAGAAGCAUAUACAUGAGGAUCACCCAUGUCCUCAGCGGAGGAUAUGUCUUUCAGGAGUAUACAGAAGGCCGCGGAAUUC”, for which the “apparent Kd” value by setting is: under setting [1], 346 nM; under setting [2], 260 nM.

Consider “AGUCACUUCUAGAAGGCGCGGACUUACUAGCGGCGAGGAUAUAGUAGGAACAUGAGGAUCACCCAUGUCUAUUGGGUACGGCCC”, for which the “apparent Kd” value reads like this: under setting [1], 14.2 nM; under setting [2], 14.9 nM.

“AUAUAAACGCAGAAGGAUCGUUUCCUUUAAAUGAUAGGAUAUGCCAACCUUGACAUGAGGAUCACCCAUGUGUUACUCUGUUUU”: the “apparent Kd” value by setting is: under setting [1], 113 nM; under setting [2], 98.2 nM.

Take “CCAGCAUGGCAGACCAUACAUGAGGAUCACCCAUGUAGAAGCUAGGAUAUAAAUGUAACACACUAUUAGAAGGAGCGCUACCUU”: the “apparent Kd” value by setting is: under setting [1], 8.55 nM; under setting [2], 6.51 nM.

As to “UGCGUCGUUUAGAAGGGAGUGGCCCAACAUGAGGAUCACCCAUGUGACGCUCAGAAUGUAUUUGCUCAGGAUAUAAAUGUCUUU”, the “apparent Kd” value is 162 nM under setting [1] and 123 nM under setting [2].

In the case of “UAGGACAUGAGGAUCACCCAUGUUGUACGGCGAGGACCGGUACGGCCGCCACUCGAGGCGUAAGUAGUAAAGAAUCUGAUUCAAU”, the “apparent Kd” value is 21.4 nM under setting [5] and 24.1 nM under setting [6].

Regarding “GGCUUCCCAAGAGGAUAUGCGGUAAUUAUCUACAUGAGGAUCACCCAUGUUUUUAACUCAAGUCCGCAGAAGGCUUAAGGAUAU”, the “apparent Kd” value by setting is: under setting [3], 5.13 nM; under setting [4], 5 nM.

As for “GCGGAACAUGAGGAUCACCCAUGUAAGGAUAUCGUGAGGGAACGGCAGCAACACUGAUCGAGAAGGUACAGGGC”, the “apparent Kd” value is, setting by setting: under setting [1], 23 nM; under setting [2], 36.4 nM.

Turning to “GAAUUAGUGUUGGAGGAUAUCCCAUGUCUUACAUGAGGAUCACCCAUGUCCGGACAACGACAAAAGGAGAAGGCCAUCAUCAUGUC”, the “apparent Kd” value by setting is: under setting [3], 772 nM; under setting [4], 80.8 nM.

For “CUCUUAGGACAGGAUAUGGAACGCAUGUGUGCUCCAGAAGGGUCUACAUGAGGAUCACCCAUGUUCGGGACGGU”, the “apparent Kd” value by setting is: under setting [1], 530 nM; under setting [2], 469 nM.

Take “AGAUCCCUGGUGAGGAUAUGUGAGACAUUCCCAGGACAGAAGGCACAUGAGGAUCACCCAUGUGUUGGGUAAUU”: the “apparent Kd” value runs as follows: under setting [1], 6.32 nM; under setting [2], 6.65 nM.
